In ChEMBL document CHEMBL4387709, “Discovery of Quinoline Analogues as Potent Antivirals against Enterovirus D68 (EV-D68)” (J Med Chem, 2019):
pEC50: −log10 of the molar value. The source made the active and inactive calls. No cut-off for these calls is given here.

Assays:
RD = test: Cytotoxicity against human RD cells after 3 days by neutral red dye-based photometric method; assay type: cell-based; conditions: rd, 72 h
[1] = Selectivity index, ratio of CC50 for human RD cells to EC50 for Enterovirus D68 US/KY/14-18953 infected in human RD cells; assay type: toxicity, cell-based; conditions: read-out: Ratio CC50/EC50
Influenza A virus = test: Antiviral activity against Influenza A virus (A/California/07/2009(H1N1)) at 10 uM after 2 days by plaque assay; assay type: functional, organism-based
Influenza B virus = test: Antiviral activity against Influenza B virus (B/Brisbane/60/2008) at 10 uM after 2 days by plaque assay; assay type: functional, organism-based
enterovirus D68 [2] = test: Antiviral activity against Enterovirus D68 US/IL/14-18956 infected in human RD cells assessed as inhibition of virus-induced cytopathic effect incubated for 5 mins under shaking condition and measured after 3 days by neutral red dye-based photometric method; assay type: functional, organism-based; conditions: Enterovirus D, US/IL/14-18956, RD
In short: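 RD cells seeded one day ahead to ~90% confluence, PBS (Mg/Ca) wash, infected at ~MOI 0.01 with EV-D68 in DMEM/2% FBS/30 mM MgCl2 at 33 °C, 5% CO2. Compounds and 1% P/S added after 1 h. Plates shaken ~5 min, held 3 days, viable cells stained with neutral red (66 µg/ml), A540 read. EC50 from dose-response fits, triplicates.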

[3] = Selectivity index, ratio of CC50 for human RD cells to EC50 for Enterovirus D68 US/MO/14-18947 infected in human RD cells; assay type: toxicity, cell-based; conditions: read-out: Ratio CC50/EC50
[4] = Selectivity index, ratio of CC50 for human RD cells to EC50 for Enterovirus D68 […] infected in human RD cells; assay type: toxicity, cell-based; conditions: read-out: Ratio CC50/EC50
In short: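 RD cells in DMEM with 10% FBS were infected at about 90% confluency at MOI about 0.01, giving full CPE by 3 days, in DMEM with 2% FBS and 30 mM MgCl2 at 33 °C. Compounds and P/S were added 1 h after infection. Viability was read by neutral red uptake (A540). CC50 came from uninfected cells. Means were from triplicates, and SI = CC50/EC50.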

A549 = test: Cytotoxicity against human A549 cells after 3 days by neutral red dye-based photometric method; assay type: cell-based; conditions: a549, 72 h
In short: (§1)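 Uninfected cells run as in the CPE assay (33 °C, 3 days, same media) with compound. Viability by neutral red staining and 540 nm absorbance. CC50 from dose-response curves, triplicate experiments.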

enterovirus D68 [5] = test: Antiviral activity against Enterovirus D68 US/KY/14-18953 infected in human A172 cells assessed as inhibition of virus-induced cytopathic effect incubated for 5 mins under shaking condition and measured after 3 days by neutral red dye-based photometric method; assay type: functional, organism-based; conditions: Enterovirus D, US/KY/14-18953, A 172
In short: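 A172 cells (DMEM, 10% FBS) grown ~90% confluent, infected with EV-D68 at ~MOI 0.3 in DMEM/2% FBS/30 mM MgCl2 and kept at 33 °C. P/S and compounds added 1 h later. Brief orbital shaking, then 3-day incubation. Neutral red staining with 540 nm absorbance. EC50 from best-fit dose-response curves in triplicate.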

[6] = Selectivity index, ratio of CC50 for human SH-SY5Y cells to EC50 for Enterovirus D68 US/KY/14-18953 infected in human SH-SY5Y cells; assay type: toxicity, cell-based; conditions: read-out: Ratio CC50/EC50
In short: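 SH-SY5Y cells grown in 50% DMEM/50% F-12 with 10% FBS and 1% P/S to about 90% confluency, then infected at MOI about 1 in DMEM with 2% FBS and 30 mM MgCl2 at 33 °C. Compounds were added after 1 h. Neutral red staining was read at 540 nm after 3 days. CC50 came from uninfected cells under the same conditions. Values were triplicate dose-response fits, and SI = CC50/EC50.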

SH-SY5Y = test: Cytotoxicity against human SH-SY5Y cells after 3 days by neutral red dye-based photometric method; assay type: cell-based; conditions: 72 h; in short: as §1

## O=C(NCCN1CCCC1)c1cc(-c2cccs2)nc2ccccc12
RD
  CC50: 40 µM
[1]
  selectivity ratio: 667
Influenza A virus
  Activity: inactive
Influenza B virus
  Activity: inactive
Enterovirus D68 [2]
  pEC50: 7.30
[3]
  selectivity ratio: 667
[4]
  selectivity ratio: 571
A549
  CC50: 83.2 µM
Enterovirus D68 [5]
  pEC50: 7.30
[6]
  selectivity ratio: 933
SH-SY5Y
  CC50: 93.3 µM
